# Data published in ChEMBL document CHEMBL1125395, “Development of high-affinity 5-HT3 receptor antagonists. 1. Initial structure-activity relationship of novel benzamides” (J Med Chem, 1992).
# Columns and labels:
# [1] = target: T1, Serotonin 3 (5-HT3) receptor (Rattus norvegicus, UniProt P35563+Q9JJ16); test: Displacement of the 5-hydroxytryptamine 3 receptor ligand [3H]GR-65630 from rat brain cortical membranes.; assay type: cell membranes, Membrane
# T1 sequence (P35563 whole entry): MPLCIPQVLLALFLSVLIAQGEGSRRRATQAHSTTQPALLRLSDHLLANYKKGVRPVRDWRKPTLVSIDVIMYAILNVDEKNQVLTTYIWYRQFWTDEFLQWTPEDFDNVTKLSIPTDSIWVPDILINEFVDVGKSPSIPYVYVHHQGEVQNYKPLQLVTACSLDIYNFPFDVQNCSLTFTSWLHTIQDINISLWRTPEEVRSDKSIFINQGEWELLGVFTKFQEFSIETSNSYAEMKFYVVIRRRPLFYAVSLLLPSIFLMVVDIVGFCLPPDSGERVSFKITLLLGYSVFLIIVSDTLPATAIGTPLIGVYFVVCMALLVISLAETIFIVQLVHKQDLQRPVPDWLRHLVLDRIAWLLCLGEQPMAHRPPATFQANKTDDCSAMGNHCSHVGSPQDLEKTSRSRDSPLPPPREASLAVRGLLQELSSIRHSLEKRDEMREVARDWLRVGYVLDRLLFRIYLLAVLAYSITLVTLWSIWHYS
# T1 sequence (Q9JJ16 whole entry): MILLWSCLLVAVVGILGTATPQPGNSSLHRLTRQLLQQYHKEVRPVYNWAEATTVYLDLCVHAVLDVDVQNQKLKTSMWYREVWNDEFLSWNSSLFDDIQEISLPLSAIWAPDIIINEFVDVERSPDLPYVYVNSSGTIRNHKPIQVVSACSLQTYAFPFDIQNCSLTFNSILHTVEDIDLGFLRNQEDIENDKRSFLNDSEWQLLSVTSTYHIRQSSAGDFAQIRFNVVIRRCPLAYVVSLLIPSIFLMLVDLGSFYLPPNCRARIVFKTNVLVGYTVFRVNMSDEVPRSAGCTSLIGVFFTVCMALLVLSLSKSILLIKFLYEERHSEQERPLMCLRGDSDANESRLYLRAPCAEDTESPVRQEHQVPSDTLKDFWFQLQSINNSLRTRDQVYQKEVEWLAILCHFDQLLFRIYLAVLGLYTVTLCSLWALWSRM
# Summary of the method: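 Entorhinal cortex from frozen rat brains homogenized, spun 40000g 10 min in HEPES buffer (25 mM HEPES, CaCl2 5 mM, pH 7.4). Filtration, Tris pH 7.7 washes, scintillation counting. Four-six concentrations in triplicate; Ki via Cheng-Prusoff.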
# Mustela putorius furo [2] = test: Antiemetic activity (intravenous administration) against cisplatin-induced emesis in ferret, as the dose required to reduce emetic episodes to 50% of control value; assay type: functional
# Summary of the method: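 Castrated male Fitch ferrets (1-2 kg, nonfasted), jugular catheter implanted ≥48 h prior. Compound in 0.9% saline iv (2 mL/kg) 30 min before and 45 min after cisplatin 3 mg/kg iv. Emetic episodes counted for 4 h post-cisplatin, % inhibition vs vehicle controls run in tandem; dose halving episodes from 4-10 animals/dose, ≥3 doses, 95% confidence limits.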
# Mustela putorius furo [3] = test: Antiemetic activity (intravenous administration) against cisplatin-induced emesis in ferret, as the dose required to increase latency to first emetic bout by 100%; assay type: functional
# Summary of the method: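 Nonfasted castrated male Fitch ferrets (1-2 kg) with jugular vein catheter implanted under pentobarbital ≥48 h earlier. Drug in 0.9% saline, 2 mL/kg iv, 30 min before and 45 min after cisplatin (3 mg/kg iv). Emetic latency recorded over 4 h; % increase vs tandem vehicle; dose raising mean latency 100%. 3-12 ferrets/dose, ≥3 doses, 95% confidence limits.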
# Mustela putorius furo [4] = test: Antiemetic activity (oral administration) against cisplatin-induced emesis in ferret, as the dose required to increase latency to first emetic bout by 50%; assay type: functional
# Summary of the method: (§1)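 Nonfasted castrated male Fitch ferrets (1-2 kg), each used once. Drug dissolved/suspended in 0.5% methylcellulose in gelatin capsule, given po 60 min before cisplatin 3 mg/kg iv (via jugular catheter). Vehicle controls in tandem. Observed 4 h; emetic episodes and latency to first bout recorded. ED50 from 3-12 animals per dose, at least 3 doses, with 95% confidence limits.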
# Mustela putorius furo [5] = test: Antiemetic activity (oral administration) against cisplatin-induced emesis in ferret, as the dose required to reduce emetic episodes to 50% of control value; assay type: functional; summary of the method: as §1
Structure (SMILES),Ki [1] [nM],ED50 (Mustela putorius furo [2]) [mg/kg],ED100 (Mustela putorius furo [3]) [mg/kg],ED50 (Mustela putorius furo [4]) [mg/kg],ED50 (Mustela putorius furo [5]) [mg/kg]
CC1(C)CCCc2cc(Cl)cc(C(=O)NC3CN4CCC3CC4)c2O1 (stereo unspecified),15.6,–,–,–,–
O=C(NC1CN2CCC1CC2)c1cccc2c1OCCCC2 (stereo unspecified),13.8,–,–,–,–
O=C(NC1CN2CCC1CC2)c1cc(Cl)cc2c1OCCCCC2 (stereo unspecified),4.7,–,–,–,–
COc1ccc(Cl)cc1C(=O)NC1CN2CCC1CC2 (stereo unspecified),46.8,–,–,–,–
O=C(NC1CN2CCC1CC2)c1cc(Cl)cc2c1OC1(CCCCC1)C2 (stereo unspecified),1.07,0.002,0.006,–,–
O=C(NC1CCN2CCCC1C2)c1cc(Cl)cc2c1OCCCC2 (stereo unspecified),63,–,–,–,–
O=C(N[C@H]1CN2CCC1CC2)c1cc(Cl)cc2c1OC1(CCCCC1)C2,0.89,0.099,0.055,–,–
O=C(N[C@@H]1CN2CCC1CC2)c1cc(Cl)cc2c1OC1(CCCCC1)C2,0.19,0.009,0.005,0.004,0.009
Nc1c(Cl)cc2c(c1C(=O)NC1CN3CCC1CC3)OCCCC2 (stereo unspecified),> 100,–,–,–,–
COc1c(C(=O)NC2CN3CCC2CC3)cc(Cl)cc1C1CCCCC1 (stereo unspecified),6.09,–,–,–,–
CCC(C)Oc1c(C(=O)NC2CN3CCC2CC3)cc(Cl)cc1C1CCCCC1 (stereo unspecified),> 30,–,–,–,–
O=C(NC1CN2CCC1CC2)c1cc(Cl)cc2c1OCCCC2 (stereo unspecified),1.22,–,–,–,–
O=C(NC1CN2CCC1CC2)c1cc(Br)cc2c1OCCCC2 (stereo unspecified),2.16,–,–,–,–
CN1CC2CCC1CC(OC(=O)c1c[nH]c3ccccc13)C2 (stereo unspecified),1.66,–,–,–,–
CN1C2CCCC1CC(NC(=O)c1nn(C)c3ccccc13)C2 (stereo unspecified) [GRANISETRON],–,0.226,0.082,0.117,0.119
CCN(CC)CCNC(=O)c1cc(Cl)c(N)cc1OC [METOCLOPRAMIDE],995,1.45,2.1,> 5,6.17
Cc1nccn1CC1CCc2c(c3ccccc3n2C)C1=O (stereo unspecified) [ONDANSETRON],–,0.008,0.015,0.031,0.28
COc1cc(N)c(Cl)cc1C(=O)NC1CN2CCC1CC2 (stereo unspecified) [ZACOPRIDE],1.5,–,–,–,–
